Reference: publication PMC11318567 (Computational and Structural Biotechnology Journal, 2024)
“Also recorded” adds a separate entry of the source.

How the values were obtained:
[1] = molecular target: T1, human topo IIα (Homo sapiens, UniProt P11388); test: Human topo IIα-mediated decatenation assay; type: biochemical; conditions: for IC50, topo IIα-mediated decatenation assay: average of two replicates
[2] = molecular target: human topo IIβ (Homo sapiens, UniProt Q02880); test: Human topo IIβ-mediated decatenation assay; type: biochemical
[3] = molecular target: T1, human topo IIα; test: Human topoisomerase IIα-mediated cleavage assay; type: biochemical; conditions: 7.8-125 μM
[4] = molecular target: T1, human topo IIα; test: Human topo IIα competitive cleavage assay; type: biochemical; conditions: in the presence of 50 μM etoposide
[5] = tested on: wheatgerm topo I; test: Wheatgerm topo I unwinding assay; type: biochemical, wheat germ; conditions: 7.8, 15.6, 31.25, 125 μM
Method in brief: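 Wheat germ topo I plasmid unwinding run in duplicate at 7.8, 15.6, 31.25 and 125 µM test compound, with the intercalator m-AMSA as positive control.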

[6] = molecular target: human topo II (Homo sapiens, UniProt P11388); test: Competitive ATPase assay; type: biochemical; conditions: IC50 versus ATP concentration
Method in brief: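 NADH-coupled ATPase (pyruvate kinase/lactate dehydrogenase, phosphoenolpyruvate) with human topo II at 14 nM final and linear pBR322. Buffer was 20 mM Tris-HCl, 5 mM Mg acetate, 125 mM K acetate, 2 mM DTT, pH 7.9. Compound in DMSO went in before enzyme, then a 10–15 min OD340 pre-run. ATP was added at varying concentrations and OD340 followed for up to 30 min at 37 °C, in duplicate. Hydrolysis rates vs ATP gave IC50 at each ATP level.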

[7] = molecular target: ATPase domain of topo IIα (Homo sapiens, UniProt P11388); test: 1H STD NMR experiments; type: binding; conditions: protein:ligand ratio 1:100
Method in brief: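 Runs were at 600 MHz, 25 °C, with a 100 ms T₁ρ filter. On-resonance saturation was at −0.727 ppm and off-resonance at 30 ppm. Saturation was 0.5 or 1 s depending on compound, with relaxation delay 4 or 1.5 s. Epitope maps come from STD amplification factors.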

[8] = Solubility as observed during preparation for assays; type: physicochemical
[9] = tested on: NCI-60 human cancer cell lines; test: NCI-60 screening, whole panel; type: cell-based; conditions: 10 µM
[10] = molecular target: T1, human topo IIα; test: Human topoisomerase IIα-mediated relaxation assay; type: biochemical
[11] = tested on: U251; test: NCI-60 screening; type: cell-based; conditions: Homo sapiens, U-251, read-out: inhibition of cell growth
[12] = tested on: SK-MEL-5; test: NCI-60 screening; type: cell-based; conditions: Homo sapiens, SK-MEL-5, read-out: inhibition of cell growth

Sequence of human topo IIβ (Q02880 whole entry): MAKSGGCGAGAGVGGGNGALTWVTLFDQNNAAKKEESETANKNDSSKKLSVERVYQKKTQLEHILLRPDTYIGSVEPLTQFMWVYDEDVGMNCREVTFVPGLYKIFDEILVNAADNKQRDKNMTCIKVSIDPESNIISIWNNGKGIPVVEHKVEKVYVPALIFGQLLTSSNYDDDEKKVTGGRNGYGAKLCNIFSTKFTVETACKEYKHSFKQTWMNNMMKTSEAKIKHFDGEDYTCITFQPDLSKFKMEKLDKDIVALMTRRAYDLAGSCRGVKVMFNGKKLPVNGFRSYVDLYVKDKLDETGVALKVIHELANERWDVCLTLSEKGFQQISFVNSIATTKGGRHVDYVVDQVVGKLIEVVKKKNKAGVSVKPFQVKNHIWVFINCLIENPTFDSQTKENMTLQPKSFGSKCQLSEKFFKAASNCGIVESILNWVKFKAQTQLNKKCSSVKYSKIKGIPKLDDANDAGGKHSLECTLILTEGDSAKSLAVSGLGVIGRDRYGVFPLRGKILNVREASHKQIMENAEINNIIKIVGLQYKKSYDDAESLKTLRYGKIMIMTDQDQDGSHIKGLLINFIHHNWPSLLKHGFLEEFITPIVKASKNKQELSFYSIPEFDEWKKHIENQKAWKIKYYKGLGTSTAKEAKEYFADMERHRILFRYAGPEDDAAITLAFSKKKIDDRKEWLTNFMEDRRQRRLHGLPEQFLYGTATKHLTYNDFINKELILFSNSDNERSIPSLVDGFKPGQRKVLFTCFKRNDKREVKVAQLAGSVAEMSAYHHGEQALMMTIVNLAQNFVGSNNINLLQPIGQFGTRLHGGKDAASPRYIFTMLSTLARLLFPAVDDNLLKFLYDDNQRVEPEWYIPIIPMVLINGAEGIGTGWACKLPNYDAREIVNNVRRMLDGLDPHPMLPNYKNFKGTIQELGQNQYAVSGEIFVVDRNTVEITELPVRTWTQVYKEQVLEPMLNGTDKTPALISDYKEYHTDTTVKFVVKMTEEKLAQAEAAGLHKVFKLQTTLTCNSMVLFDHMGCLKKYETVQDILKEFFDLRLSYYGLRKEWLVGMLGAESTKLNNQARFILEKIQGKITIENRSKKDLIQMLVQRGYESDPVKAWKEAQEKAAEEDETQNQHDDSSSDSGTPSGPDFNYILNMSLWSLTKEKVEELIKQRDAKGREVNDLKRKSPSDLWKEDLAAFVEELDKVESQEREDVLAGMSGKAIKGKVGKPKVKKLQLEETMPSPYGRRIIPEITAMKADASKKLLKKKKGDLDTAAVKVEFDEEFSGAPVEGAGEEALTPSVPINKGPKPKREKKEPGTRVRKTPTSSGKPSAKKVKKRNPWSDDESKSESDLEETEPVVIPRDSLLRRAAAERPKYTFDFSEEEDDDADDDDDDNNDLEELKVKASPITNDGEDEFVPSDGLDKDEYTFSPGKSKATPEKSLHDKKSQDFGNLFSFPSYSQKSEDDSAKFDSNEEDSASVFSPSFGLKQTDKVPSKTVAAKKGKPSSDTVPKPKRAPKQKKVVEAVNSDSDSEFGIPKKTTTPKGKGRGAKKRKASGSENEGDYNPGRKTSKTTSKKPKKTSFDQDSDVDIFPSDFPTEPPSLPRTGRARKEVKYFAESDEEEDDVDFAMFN
T1 sequence (P11388 whole entry): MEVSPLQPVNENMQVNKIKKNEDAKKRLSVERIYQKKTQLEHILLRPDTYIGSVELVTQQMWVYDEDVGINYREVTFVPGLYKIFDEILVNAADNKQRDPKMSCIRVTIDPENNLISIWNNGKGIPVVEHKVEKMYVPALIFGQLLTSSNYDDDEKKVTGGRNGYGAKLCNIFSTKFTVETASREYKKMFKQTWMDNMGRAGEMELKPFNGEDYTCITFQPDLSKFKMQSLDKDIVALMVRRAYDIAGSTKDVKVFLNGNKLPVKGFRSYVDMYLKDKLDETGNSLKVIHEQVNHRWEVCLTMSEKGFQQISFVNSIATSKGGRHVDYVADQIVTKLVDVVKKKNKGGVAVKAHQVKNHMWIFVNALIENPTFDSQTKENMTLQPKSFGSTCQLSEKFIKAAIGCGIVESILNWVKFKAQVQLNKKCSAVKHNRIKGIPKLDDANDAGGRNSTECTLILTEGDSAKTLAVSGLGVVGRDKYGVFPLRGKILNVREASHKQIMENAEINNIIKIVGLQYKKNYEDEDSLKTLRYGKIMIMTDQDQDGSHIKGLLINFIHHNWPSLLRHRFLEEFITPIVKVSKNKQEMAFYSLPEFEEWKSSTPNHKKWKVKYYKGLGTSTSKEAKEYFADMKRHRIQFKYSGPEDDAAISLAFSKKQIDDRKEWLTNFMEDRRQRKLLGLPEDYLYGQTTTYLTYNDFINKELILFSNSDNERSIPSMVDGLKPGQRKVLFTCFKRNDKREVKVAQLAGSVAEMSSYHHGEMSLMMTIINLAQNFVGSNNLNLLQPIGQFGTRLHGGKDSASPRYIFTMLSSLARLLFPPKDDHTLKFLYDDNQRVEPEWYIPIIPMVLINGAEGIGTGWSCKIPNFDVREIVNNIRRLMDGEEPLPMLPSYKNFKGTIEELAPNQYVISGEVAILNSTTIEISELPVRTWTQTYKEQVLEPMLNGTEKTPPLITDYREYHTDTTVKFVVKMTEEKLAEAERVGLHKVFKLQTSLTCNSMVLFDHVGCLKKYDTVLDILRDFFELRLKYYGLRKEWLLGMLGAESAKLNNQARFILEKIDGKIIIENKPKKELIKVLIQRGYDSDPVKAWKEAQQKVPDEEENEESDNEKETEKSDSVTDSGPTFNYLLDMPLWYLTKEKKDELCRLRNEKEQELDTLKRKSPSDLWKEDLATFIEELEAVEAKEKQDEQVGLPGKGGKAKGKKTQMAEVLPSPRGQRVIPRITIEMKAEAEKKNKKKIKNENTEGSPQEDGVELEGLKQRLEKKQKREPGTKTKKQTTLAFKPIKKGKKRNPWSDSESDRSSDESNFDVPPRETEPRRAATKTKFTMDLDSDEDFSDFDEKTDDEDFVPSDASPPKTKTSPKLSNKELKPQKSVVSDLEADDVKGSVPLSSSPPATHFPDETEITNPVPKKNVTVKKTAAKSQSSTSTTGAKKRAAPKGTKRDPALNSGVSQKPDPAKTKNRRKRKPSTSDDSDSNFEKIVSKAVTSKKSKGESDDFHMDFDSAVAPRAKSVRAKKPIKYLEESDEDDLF
Sequence of ATPase domain of topo IIα (P11388 1-453 limits assumed): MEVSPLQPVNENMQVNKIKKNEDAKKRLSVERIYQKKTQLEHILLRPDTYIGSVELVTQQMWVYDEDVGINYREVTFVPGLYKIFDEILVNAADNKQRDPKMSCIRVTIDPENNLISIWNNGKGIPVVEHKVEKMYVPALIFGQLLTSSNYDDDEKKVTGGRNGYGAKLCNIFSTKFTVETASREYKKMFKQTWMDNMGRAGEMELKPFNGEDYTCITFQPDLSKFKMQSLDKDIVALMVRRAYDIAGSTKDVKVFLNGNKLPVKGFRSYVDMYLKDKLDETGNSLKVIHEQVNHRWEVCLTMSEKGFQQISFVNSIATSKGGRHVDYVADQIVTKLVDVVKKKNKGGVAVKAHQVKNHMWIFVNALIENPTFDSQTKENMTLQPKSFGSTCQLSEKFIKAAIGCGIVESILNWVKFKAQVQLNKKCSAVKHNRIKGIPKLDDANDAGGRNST
Sequence of human topo II (P11388 whole entry): as the sequence (P11388 whole entry) above

| Compound | IC50 [2] [µM] | linear plasmid in the cleavage assay (in words) [3] | unwinding / intercalation (in words) [5] | interaction with the ATPase domain of topo IIα by STD NMR (in words) [7] | solubility (in words) [8] | cytotoxic activity in NCI-60 (in words) [9] | IC50 [10] [µM] | also measured |
| --- | --- | --- | --- | --- | --- | --- | --- | --- |
| O=c1nc(SCc2cc(F)cc(C(F)(F)F)c2)nc(SCc2ccc3nc(Cl)ccc3c2)[nH]1 [Compound 30, 6-(((2-Chloroquinolin-6-yl)methyl)thio)−4-((3-fluoro-5-(trifluoromethyl)benzyl)thio)−1,3,5-triazin-2(1H)-one] | 10.6 ± 28.8 | only a very weak increase in the linear plasmid at the highest concentration of 125 μM | inhibitors rather than intercalators | confirmed the interaction | more soluble compared to the previous series; also recorded: more soluble compared to the benzyl-substituted analogues |  |  | IC50 [1]: 12 ± 4.8 µM; linear product in the competitive cleavage assay (in words) [4]: decreased the amount of linear product of the etoposide-topo IIα complex; mode of inhibition with respect to ATP (in words) [6]: ATP-competitive inhibition |
| O=c1nc(SCc2cc(F)cc(C(F)(F)F)c2)nc(SCc2cccc(C(F)(F)F)c2)[nH]1 [Compound 34, 4-((3-Fluoro-5-(trifluoromethyl)benzyl)thio)− 6-((3-(trifluoromethyl)benzyl)thio)− 1,3,5-triazin-2(1 H)-one] |  |  |  |  | less soluble | did not exhibit cytotoxic activity |  |  |
| O=c1nc(SCc2cc(F)cc(C(F)(F)F)c2)nc(SCc2ccc3nc(OCCN4CCOCC4)ccc3c2)[nH]1 [Compound 31, 4-((3-Fluoro-5-(trifluoromethyl)benzyl)thio)−6-(((2-(2-morpholinoethoxy)quinolin-6-yl)methyl)thio)−1,3,5-triazin-2(1H)-one] |  | no linear plasmid up to the measured concentration of 125 μM |  | confirmed the interaction | more soluble compared to the previous series |  |  | IC50 [1]: 18.5 ± 5.9 µM |
| COc1cc([C@@H]2c3cc4c(cc3[C@@H](O[C@@H]3O[C@@H]5CO[C@@H](C)O[C@H]5[C@H](O)[C@H]3O)[C@H]3COC(=O)[C@H]23)OCO4)cc(OC)c1O [Etoposide, etoposide, reference compound] |  |  | showed no signs of unfolding |  |  |  |  |  |
| CC(C)c1ccc(CSc2nc(SCc3ccc4sccc4c3)[nH]c(=O)n2)cc1 [Compound 26, 6-((Benzo[b]thiophen-5-ylmethyl)thio)−4-((4-isopropylbenzyl)thio)−1,3,5-triazin-2(1H)-one] |  |  |  |  |  | much lower compared to 24 and 25 |  |  |
| COc1cc(NS(C)(=O)=O)ccc1Nc1c2ccccc2nc2ccccc12 [mAMSA, reference compound] |  |  | showed intercalator-mediated effects at all 4 concentrations |  |  |  |  |  |
| O=c1nc(SCc2cc(F)cc(C(F)(F)F)c2)nc(SCc2csc3ccc(Cl)cc23)[nH]1 [Compound 32, 6-(((5-Chlorobenzo[b]thiophen-3-yl)methyl)thio)−4-((3-fluoro-5-(trifluoromethyl)benzyl)thio)−1,3,5-triazin-2(1H)-one] | 8.3 ± 2.5 | higher even at lower concentrations |  |  |  |  | 8.7 ± 7.3 | IC50, topo IIα-mediated decatenation assay [1]: single-digit micromolar range |
| O=c1nc(SCc2ccc(C(F)(F)F)cc2)nc(SCc2ccc3sccc3c2)[nH]1 [Compound 25, 6-((Benzo[b]thiophen-5-ylmethyl)thio)−4-((4-(trifluoromethyl)benzyl)thio)−1,3,5-triazin-2(1H)-one] |  |  |  |  |  | more diverse and potent cytotoxic effects |  | inhibition at 10 µM [11]: 80%; inhibition at 10 µM [12]: 89.5% |
| O=c1nc(SCc2ccc(C(F)(F)F)cc2)nc(SCc2csc3ccc(Cl)cc23)[nH]1 [Compound 33, 6-(((5-Chlorobenzo[b]thiophen-3-yl)methyl)thio)−4-((4-(trifluoromethyl)benzyl)thio)−1,3,5-triazin-2(1H)-one] |  |  |  |  |  |  | 7.7 ± 8.5 | IC50, topo IIα-mediated decatenation assay [1]: single-digit micromolar range |
| Cc1nc(CSc2nc(SCc3ccc(C(C)C)cc3)nc(=O)[nH]2)cs1 [Compound 37, 4-((4-Isopropylbenzyl)thio)−6-(((2-methylthiazol-4-yl)methyl)thio)−1,3,5-triazin-2(1H)-one] | 16 ± 39 | only a very weak increase in the linear plasmid at the highest concentration of 125 μM | inhibitors rather than intercalators | confirmed its interaction with the ATPase domain |  | did not exhibit cytotoxic activity | 108 ± 3.8 |  |
